# Laboratory results: PubChem BioAssay AID651651 (Broad Institute, 2012)
# Unmarked numbers belong to inactive results.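 The calls were made as follows: active = signal-lowering compounds whose fitted half-effect concentration is no more than twice the top tested dose; inconclusive = flat curve with 30 to 70% inhibition, or poor fit; inactive = the rest.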
# Assay: quencher artefacts in RAD54 branch migration readout – biochemical, Cy5 label, cherry-picked samples, artefact control for RAD54 inhibitor project, dose response (AID 651651)
# Conditions: Cy5 DNA fluorescence quench counter-screen; series mostly up to 50 µM; activity change, negative = inhibition: at the top concentration
# Method in brief: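 Test system: human RAD54 enzyme; Amount: 30 nM RAD54 in the enzyme mix; Medium: 25 mM Tris pH 7.5, 3 mM MgCl2, 2 mM ATP; Measured by: Cy5 fluorescence; Times: 60 min reaction at room temperature after substrate addition; Doses: pinned compound dose series, 10 mM stock solutions.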
row,SMILES,"activity change, negative = inhibition"
1,Cc1ccc(S(=O)(=O)N(C)C[C@@H]2Oc3ccc(NC(=O)NC4CCCCC4)cc3CC(=O)N([C@H](C)CO)C[C@@H]2C)cc1,-9.35%
2,COc1ccc(CN(C)C[C@@H]2Oc3ccc(NC(=O)NC(C)C)cc3C(=O)N([C@@H](C)CO)C[C@H]2C)cc1,5.61%
3,COc1ccc(CN(C)C[C@@H]2Oc3ccc(NC(=O)Nc4ccc5c(c4)OCO5)cc3C(=O)N([C@@H](C)CO)C[C@H]2C)cc1,-2.31%
4,C[C@H]1CN([C@@H](C)CO)C(=O)c2cc(NS(=O)(=O)c3cccs3)ccc2O[C@@H]1CN(C)C(=O)Nc1cccc2ccccc12,-11%
5,COc1ccc(CN(C)C[C@@H]2Oc3ccc(NC(=O)Nc4ccc(F)cc4)cc3C(=O)N([C@@H](C)CO)C[C@H]2C)cc1,-1.07%
6,CC(C)NC(=O)Nc1ccc2c(c1)C(=O)N([C@H](C)CO)C[C@@H](C)[C@H](CN(C)S(=O)(=O)c1ccc(Cl)cc1)O2,-6.47%
7,COc1ccc(CN(C)C[C@@H]2Oc3ccc(NC(=O)Nc4ccc(OC)cc4)cc3C(=O)N([C@H](C)CO)C[C@H]2C)cc1,-7.79%
8,C[C@H]1CCCCO[C@@H](CN(C)C(=O)Nc2ccc3c(c2)OCO3)[C@@H](C)CN([C@@H](C)CO)C(=O)c2cc(NC(=O)Nc3ccc(C(F)(F)F)cc3)ccc2O1,-9.86%
9,C[C@@H]1CCCCO[C@@H](CN(C)S(C)(=O)=O)[C@H](C)CN([C@H](C)CO)C(=O)c2cc(NC(=O)Nc3ccc4c(c3)OCO4)ccc2O1,4.79%
10,COc1ccc(CN(C)C[C@@H]2Oc3ccc(NC(=O)Nc4ccc5c(c4)OCO5)cc3C(=O)N([C@H](C)CO)C[C@H]2C)cc1,-3.25%
11,C[C@H](NC(=O)C[C@H]1C[C@H]2c3cc(NC(=O)c4cccnc4)ccc3O[C@H]2[C@@H](CO)O1)c1ccccc1,-2.79%
12,Cc1noc(C)c1NC(=O)N(C)C[C@H]1Oc2c(NC(=O)Nc3ccc(C(F)(F)F)cc3)cccc2C(=O)N([C@@H](C)CO)C[C@H]1C,4.92%
13,C/C=C/c1ccc([C@@H]2[C@@H](CO)N3CCCCN(C(=O)Nc4ccc(F)cc4)C[C@H]23)cc1,-8.63%
14,Cc1noc(C)c1NC(=O)Nc1ccc2c(c1)C(=O)N([C@@H](C)CO)C[C@@H](C)[C@H](CN(C)C(=O)Nc1cccc3ccccc13)O2,1.39%
15,COc1ccc(CN(C)C[C@@H]2Oc3ccc(NC(=O)Nc4ccccc4)cc3C(=O)N([C@H](C)CO)C[C@H]2C)cc1,-5.83%
16,CN(C)c1ccc2c(c1)[C@@H]1C[C@H](CC(=O)NCCN3CCCCC3)O[C@H](CO)[C@@H]1O2,-7.07%
17,C[C@@H]1CN([C@@H](C)CO)C(=O)c2cc(NS(=O)(=O)c3cccs3)ccc2O[C@@H]1CN(C)C(=O)Nc1cccc2ccccc12,2.94%
18,COc1ccc(S(=O)(=O)N(C)C[C@@H]2Oc3ccc(NC(=O)Nc4ccc5c(c4)OCO5)cc3C(=O)N([C@@H](C)CO)C[C@H]2C)cc1,2.06%
19,COc1ccc(CN(C)C[C@@H]2Oc3ccc(NC(=O)Nc4ccccc4)cc3C(=O)N([C@@H](C)CO)C[C@H]2C)cc1,0.045%
20,COCC(=O)Nc1ccc2c(c1)[C@H]1C[C@@H](CC(=O)NCc3ccccc3F)O[C@H](CO)[C@H]1O2,-6.26%
21,COc1ccccc1CNC(=O)C[C@H]1C[C@@H]2c3cc(NC(=O)c4cccnc4)ccc3O[C@@H]2[C@H](CO)O1,-9.59%
22,C[C@@H]1CN([C@H](C)CO)C(=O)c2cc(NC(=O)Nc3ccc4c(c3)OCO4)ccc2O[C@H]1CN(C)C(=O)Nc1cccc2ccccc12,0.117% [at 46 µM]
23,Cc1ccc(S(=O)(=O)N(C)C[C@@H]2Oc3ccc(NC(=O)Nc4c(C)noc4C)cc3CC(=O)N([C@@H](C)CO)C[C@@H]2C)cc1,-11.8%
24,CS(=O)(=O)N1[C@@H]2Cn3c(ccc(C4=CCCCC4)c3=O)[C@H]1[C@@H](C(=O)N1CCOCC1)[C@@H]2CO,-13.1%
25,C[C@H]1CN([C@@H](C)CO)C(=O)Cc2cc(NC(=O)Nc3cccc4ccccc34)ccc2O[C@H]1CN(C)S(=O)(=O)c1ccc(Cl)cc1,-1.16% [at 46 µM]
26,COc1ccc(S(=O)(=O)Nc2ccc3c(c2)[C@@H]2C[C@H](CC(=O)NCC4CC4)O[C@H](CO)[C@@H]2O3)cc1,0.179%
27,COc1ccc(-c2ccc3c(c2)[C@H]2[C@H](CCN2C(=O)Cc2cccnc2)[C@H](CO)N3C)cc1,-12.9%
28,O=S(=O)(c1ccccc1)N1CCCCN2[C@H](CO)[C@H](c3ccc(C#CC4CCCC4)cc3)[C@@H]2C1,-7.42%
29,COc1ccccc1CNC(=O)C[C@@H]1C[C@@H]2c3cc(NC(=O)CN(C)C)ccc3O[C@@H]2[C@@H](CO)O1,4.27%
30,COc1ccc(C#Cc2ccc([C@H]3[C@@H](CO)N4CCCCN(C(=O)Nc5cccc(F)c5)C[C@H]34)cc2)cc1,-11.1%
